Laboratory results published in ChEMBL document CHEMBL1125057, “Synthesis and antihypertensive activity of 4-(substituted-carbonylamino)-2H-1-benzopyrans” (1990).

Experiments:
Type in all cases: functional
Rattus norvegicus [1] = assay: Systolic blood pressure was measured at intervals from 1 to 6 hr in groups of six rats after oral administration of a dose of 3 mg/kg
Outline: (§1)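 Conscious spontaneously hypertensive rats of Okamoto origin, 14-24 weeks old, with systolic pressure >180 mmHg, were used in groups of six. Dosing was oral by esophageal needle as a solution or suspension in 1% w/v methylcellulose. Systolic pressure was taken by tail-cuff before dosing and at intervals up to 6 h postdose. Each determination was the mean of at least six recordings.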

Rattus norvegicus [2] = assay: Systolic blood pressure was measured at intervals from 1 to 6 hr in groups of six rats after oral administration of a dose of 1.0 mg/kg; outline: as §1
Rattus norvegicus [3] = assay: Systolic blood pressure was measured at intervals from 1 to 6 hr in groups of six rats after oral administration of a dose of 0.1 mg/kg; outline: as §1
Oryctolagus cuniculus = species: Oryctolagus cuniculus; assay: Increase in rubidium-86 efflux in rabbit isolated mesenteric artery over basal rate
Outline: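 Segments (10-20 mg wet weight) of New Zealand White rabbit mesenteric artery were held 30 min in aerated (19:1 O2-CO2) HEPES buffer, pH 7.4, at 37 °C. They were loaded with 100-200 µCi rubidium-86 over 90 min, then moved every 3 min through label-free buffer. Compound at 1 × 10^-5 M was present over min 30-48. Efflux was counted by liquid scintillation. Value is the maximum rate coefficient over min 30-45 as a percentage of basal (mean over min 21-30), ± standard error.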

Rattus norvegicus [4] = assay: Systolic blood pressure at intervals from 1 to 6 hr in groups of six rats after 0.3 mg/kg p.o. administration.; settings: route oral; outline: as §1
Rattus norvegicus [5] = assay: Systolic blood pressure was measured at intervals from 1 to 6 hr in groups of six rats after oral administration of a dose of 1 mg/kg; outline: as §1
Rattus norvegicus [6] = assay: Systolic blood pressure was measured at intervals from 1 to 6 hr in groups of six rats after oral administration of a dose of 10 mg/kg; outline: as §1
Rattus norvegicus [7] = assay: Systolic blood pressure was measured at intervals from 1 to 6 hr in groups of six rats after oral administration of a dose of 10.0 mg/kg; outline: as §1
Rattus norvegicus [8] = assay: Systolic blood pressure was measured at intervals from 1 to 6 h in groups of six rats after oral administration of a dose of 1 mg/kg; outline: as §1

SMILES | Decrease in blood pressure (Rattus norvegicus [2]) | Decrease in blood pressure (Rattus norvegicus [4]) | Decrease in blood pressure (Rattus norvegicus [6]) | other results
CC(=O)Nc1cc2c(cc1[N+](=O)[O-])OC(C)(C)[C@@H](O)C2NC(C)=O (some centres not stated) | – | – | – | Decrease in blood pressure (Rattus norvegicus [1]): 16%
CNC(=O)NC1c2cc(C#N)ccc2OC(C)(C)[C@H]1O (some centres not stated) | 61% | 31% | – | Decrease in blood pressure (Rattus norvegicus [3]): 14%; Increase (Oryctolagus cuniculus): 63%
CC(=S)NC1c2cc(C#N)ccc2OC(C)(C)[C@H]1O (some centres not stated) | 53% | 26% | – | –
CC(=O)NC1c2cc(Br)c([N+](=O)[O-])cc2OC(C)(C)[C@H]1O (some centres not stated) | 51% | 25% | – | –
CCN(C(C)=O)C1c2cc(C#N)ccc2OC(C)(C)[C@H]1O (some centres not stated) | 22% | 14% | – | –
CC(=O)Nc1cc2c(cc1[N+](=O)[O-])C(NC(C)=O)[C@H](O)C(C)(C)O2 (some centres not stated) | – | 38% | – | Decrease in blood pressure (Rattus norvegicus [3]): 9%
CCCCNC(=O)NC1c2cc(C#N)ccc2OC(C)(C)[C@H]1O (some centres not stated) | – | – | 29% | Decrease in blood pressure (Rattus norvegicus [5]): 11%
COCC(=O)NC1c2cc(C#N)ccc2OC(C)(C)[C@H]1O (some centres not stated) | 32% | 16% | – | –
CCOC(=O)NC1c2cc(C#N)ccc2OC(C)(C)[C@H]1O (some centres not stated) | – | – | – | Decrease in blood pressure (Rattus norvegicus [1]): 22%; Decrease in blood pressure (Rattus norvegicus [5]): 13%; Decrease in blood pressure (Rattus norvegicus [7]): 54%
C/N=C(/S)NC1c2cc(C#N)ccc2OC(C)(C)[C@H]1O (some centres not stated) | – | – | – | Decrease in blood pressure (Rattus norvegicus [1]): 33%; Decrease in blood pressure (Rattus norvegicus [5]): 16%; Decrease in blood pressure (Rattus norvegicus [7]): 50%
CC1(C)Oc2ccc(C#N)cc2C(NC(N)=O)[C@@H]1O (some centres not stated) | – | – | – | Decrease in blood pressure (Rattus norvegicus [1]): 46%; Decrease in blood pressure (Rattus norvegicus [5]): 18%; Decrease in blood pressure (Rattus norvegicus [7]): 56%
CC1(C)Oc2ccc(C#N)cc2C(NC(=O)Nc2ccccc2)[C@@H]1O (some centres not stated) | – | – | 13% | –
CC1(C)Oc2ccc(C#N)cc2C(NC(=O)c2ccccc2)[C@@H]1O (some centres not stated) | 41% | 16% | – | –
CC(=O)NC1c2cc(Cl)ccc2OC(C)(C)[C@H]1O (some centres not stated) | – | – | 34% | Decrease in blood pressure (Rattus norvegicus [5]): 8%
CC(=O)NC1c2cc(C(C)=O)ccc2OC(C)(C)[C@H]1O (some centres not stated) | 61% | 23% | – | Decrease in blood pressure (Rattus norvegicus [3]): 20%; Increase (Oryctolagus cuniculus): 38%
CC1(C)Oc2ccc(C#N)cc2C(NC(=O)c2ccoc2)[C@@H]1O (some centres not stated) | 35% | 19% | – | –
CCCN(C(C)=O)C1c2cc(C#N)ccc2OC(C)(C)[C@H]1O (some centres not stated) | – | – | – | Decrease in blood pressure (Rattus norvegicus [1]): 58%; Decrease in blood pressure (Rattus norvegicus [5]): 24%
CC1(C)Oc2ccc(C#N)cc2C(N2CCCC2=O)C1O (configuration not stated) [CROMAKALIM] | 47% | 39% | – | Decrease in blood pressure (Rattus norvegicus [3]): 13%; Increase (Oryctolagus cuniculus): 110%
CC1(C)Oc2ccc(C#N)cc2C(NC(=O)c2ccccn2)[C@@H]1O (some centres not stated) | – | 36% | – | Decrease in blood pressure (Rattus norvegicus [3]): 22%; Increase (Oryctolagus cuniculus): 53%
CC(C)(C)NC(=O)NC1c2cc(C#N)ccc2OC(C)(C)[C@H]1O (some centres not stated) | – | – | 8% | –

SMILES | Decrease in blood pressure (Rattus norvegicus [2]) | Decrease in blood pressure (Rattus norvegicus [4]) | Decrease in blood pressure (Rattus norvegicus [6]) | other results
CC1(C)Oc2ccc(C#N)cc2C(NC=O)[C@@H]1O (some centres not stated) | – | – | 26% | Decrease in blood pressure (Rattus norvegicus [5]): 10%
CC1(C)Oc2ccc(C#N)cc2C(NC(=O)c2ccc[nH]2)[C@@H]1O (some centres not stated) | 50% | 12% | – | –
CC1(C)Oc2ccc(C#N)cc2C(NC(=O)c2cccnc2)[C@@H]1O (some centres not stated) | 43% | 27% | – | –
CCOC(=O)C(=O)NC1c2cc(C#N)ccc2OC(C)(C)[C@H]1O (some centres not stated) | – | – | 12% | –
CC(=O)N(C)C1c2cc(C#N)ccc2OC(C)(C)[C@H]1O (some centres not stated) | 31% | 11% | – | –
CC(=O)NC1=CC(C)(C)Oc2ccc(C#N)cc21 | – | – | – | Decrease in blood pressure (Rattus norvegicus [1]): 52%; Decrease in blood pressure (Rattus norvegicus [5]): 20%
CC(=O)NC1c2ccccc2OC(C)(C)[C@H]1O (some centres not stated) | – | – | 13% | –
CC1(C)Oc2ccc(C#N)cc2C(NC(=O)c2ccco2)[C@@H]1O (some centres not stated) | 54% | 11% | – | –
CC(=O)NC1c2cc(C#N)c([N+](=O)[O-])cc2OC(C)(C)[C@H]1O (some centres not stated) | – | 46% | – | Decrease in blood pressure (Rattus norvegicus [3]): 26%
CCCCC(=O)NC1c2cc(C#N)ccc2OC(C)(C)[C@H]1O (some centres not stated) | – | – | 64% | Decrease in blood pressure (Rattus norvegicus [1]): 18%
CC1(C)Oc2ccc(C#N)cc2C(NC(=O)c2c[nH]c3ccccc23)[C@@H]1O (some centres not stated) | – | – | 13% | –
CC(N/C(=N\C#N)Nc1ccncc1)C(C)(C)C (configuration not stated) [PINACIDIL ANHYDROUS] | – | – | – | Decrease in blood pressure (Rattus norvegicus [1]): 39%; Decrease in blood pressure (Rattus norvegicus [5]): 11%; Increase (Oryctolagus cuniculus): 72%
CC1(C)Oc2ccc(C#N)cc2C(NC(=O)c2ccc3ccccc3c2)[C@@H]1O (some centres not stated) | – | – | 35% | Decrease in blood pressure (Rattus norvegicus [5]): 6%; Increase (Oryctolagus cuniculus): 17%
CC1(C)Oc2ccc(C#N)cc2C(NC(=O)CCl)[C@@H]1O (some centres not stated) | – | – | 28% | –
CC(=O)NC1c2cc(C#N)ccc2OC(C)(C)[C@H]1OC(C)=O (some centres not stated) | – | 34% | – | Decrease in blood pressure (Rattus norvegicus [3]): 9%; Decrease in blood pressure (Rattus norvegicus [8]): 61%
CC(=O)NC1c2cc(C#N)ccc2OC(C)(C)[C@H]1O (some centres not stated) | 67% | 47% | – | Decrease in blood pressure (Rattus norvegicus [3]): 18%; Increase (Oryctolagus cuniculus): 59%
CCC(=O)NC1c2cc(C#N)ccc2OC(C)(C)[C@H]1O (some centres not stated) | 29% | 10% | – | –
CC1(C)Oc2ccc(C#N)cc2C(NC(=O)NC(=O)C(Cl)(Cl)Cl)[C@@H]1O (some centres not stated) | – | – | 28% | Decrease in blood pressure (Rattus norvegicus [5]): 13%
CC(=O)NC1CC(C)(C)Oc2ccc(C#N)cc21 (configuration not stated) | 44% | 18% | – | –
CNCC(=O)NC1c2cc(C#N)ccc2OC(C)(C)[C@H]1O (some centres not stated) | – | – | 15% | –
